From ChEMBL document CHEMBL1140717, “Acridine-based agents with topoisomerase II activity inhibit pancreatic cancer cell proliferation and induce apoptosis” (J Med Chem, 2008)
pIC50: −log10 of the molar value.

Assays:
MIA PaCa-2 [1] = experiment: Growth inhibition of human MiaPaCa2 cells after 72 hrs by MTT assay; format: functional, cell-based; conditions: MIA PaCa-2, 72 h
Summary of the method: (§1)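 Cells maintained in DMEM with 10% fetal calf serum plus L-glutamine, then exposed over 72 h to a range of compound concentrations. Viability read by MTT; percent growth inhibition determined and IC50 estimated from the MTT data.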

[2] = Growth inhibition of human SU86.86 cells after 72 hrs by MTT assay; format: functional, cell-based; conditions: SU.86.86, 72 h; summary of the method: as §1
BXPC-3 [3] = experiment: Growth inhibition of human BXPC3 cells after 72 hrs by MTT assay; format: functional, cell-based; conditions: BXPC-3, 72 h; summary of the method: as §1
MIA PaCa-2 [4] = experiment: Cell cycle arrest in human MiaPaCa2 cells assessed as accumulation at G1 phase at 15 uM after 36 hrs; format: functional
Summary of the method: (§2)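 Cells grown in DMEM with 10% fetal calf serum and L-glutamine, then exposed to diluent or compound at 15 µM final for 36 h. Fixed in 50% ethanol, rehydrated, RNase-treated and stained with 50 µg/mL propidium iodide in 0.1% sodium citrate. Flow cytometry (≥20 000 events per sample) gave the percentage of cells in G1, S and G2/M.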

MIA PaCa-2 [5] = experiment: Cell cycle arrest in human MiaPaCa2 cells assessed as accumulation at S phase at 15 uM after 36 hrs; format: functional; summary of the method: as §2
MIA PaCa-2 [6] = experiment: Cell cycle arrest in human MiaPaCa2 cells assessed as accumulation at G2/M phase at 15 uM after 36 hrs; format: functional; summary of the method: as §2
[7] = Cell cycle arrest in human SU86.86 cells assessed as accumulation at G1 phase at 15 uM after 36 hrs; format: functional, cell-based; conditions: SU.86.86; summary of the method: as §2
[8] = Cell cycle arrest in human SU86.86 cells assessed as accumulation at S phase at 15 uM after 36 hrs; format: functional, cell-based; conditions: SU.86.86; summary of the method: as §2
[9] = Cell cycle arrest in human SU86.86 cells assessed as accumulation at G2/M phase at 15 uM after 36 hrs; format: functional, cell-based; conditions: SU.86.86; summary of the method: as §2
BXPC-3 [10] = experiment: Cell cycle arrest in human BXPC3 cells assessed as accumulation at G1 phase at 15 uM after 36 hrs; format: functional; summary of the method: as §2
BXPC-3 [11] = experiment: Cell cycle arrest in human BXPC3 cells assessed as accumulation at S phase at 15 uM after 36 hrs; format: functional; summary of the method: as §2
BXPC-3 [12] = experiment: Cell cycle arrest in human BXPC3 cells assessed as accumulation at G2/M phase at 15 uM after 36 hrs; format: functional; summary of the method: as §2
MIA PaCa-2 [13] = experiment: Induction of apoptosis in human MiaPaCa2 cells at 25 uM after 48 hrs; format: functional
SU.86.86 [14] = experiment: Induction of apoptosis in human SU86.86 cells at 25 uM after 48 hrs; format: functional
BXPC-3 [15] = experiment: Induction of apoptosis in human BXPC3 cells at 25 uM after 48 hrs; format: functional
Summary of the method: (§3)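 BXPC-3 cells exposed to diluent or compound for 48 h, then collected and nuclei stained with Hoechst. Three hundred nuclei per field scored as apoptotic when the nucleus was fragmented into multiple discrete fragments; result expressed as percentage of cells in apoptosis.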

MIA PaCa-2 [16] = experiment: Induction of apoptosis in human MiaPaCa2 cells at 50 uM after 48 hrs; format: functional
SU.86.86 [17] = experiment: Induction of apoptosis in human SU86.86 cells 50 uM after 48 hrs; format: functional
BXPC-3 [18] = experiment: Induction of apoptosis in human BXPC3 cells 50 uM after 48 hrs; format: functional; summary of the method: as §3
MIA PaCa-2 [19] = experiment: Induction of apoptosis in human MiaPaCa2 cells at 15 uM after 48 hrs; format: functional
SU.86.86 [20] = experiment: Induction of apoptosis in human SU86.86 cells at 15 uM after 48 hrs; format: functional
BXPC-3 [21] = experiment: Induction of apoptosis in human BXPC3 cells at 15 uM after 48 hrs; format: functional; summary of the method: as §3

Row | Compound | pIC50 (MIA PaCa-2 [1]) | pIC50 [2] | pIC50 (BXPC-3 [3]) | Activity (MIA PaCa-2 [4]) | Activity (MIA PaCa-2 [5]) | Activity (MIA PaCa-2 [6]) | Activity [7] | Activity [8] | Activity [9] | Activity (BXPC-3 [10]) | Activity (BXPC-3 [11]) | Activity (BXPC-3 [12]) | Activity (MIA PaCa-2 [19]) | Activity (SU.86.86 [20]) | Activity (BXPC-3 [21]) | also measured
1 | CN1CCN(C(=O)c2ccc3c(NC4CCN(Cc5ccccc5)CC4)c4ccccc4nc3c2)CC1 | 6.00 | 5.22 | 5.15 | 28% | 52% | 20% | 53% | 29% | 18% | 77% | 16% | 7% | – | – | – | Activity (MIA PaCa-2 [13]): 36%; Activity (SU.86.86 [14]): 30%; Activity (BXPC-3 [15]): 52%
2 | CN1CCN(C(=O)c2cccc3c(NCCc4c[nH]c5ccccc45)c4ccccc4nc23)CC1 | 5.40 | 5.00 | – | 32% | 47% | 21% | 56% | 27% | 17% | 83% | 10% | 7% | – | – | – | Activity (MIA PaCa-2 [16]): 29%; Activity (SU.86.86 [17]): 23%; Activity (BXPC-3 [18]): 32%
3 | CCN(CC)C(=O)c1ccc2c(NCCc3c[nH]c4ccccc34)c3ccccc3nc2c1 | 4.96 | 5.00 | 4.85 | 32% | 50% | 18% | 60% | – | 16% | 76% | 20% | 4% | 42% | 17% | 40% | –
4 | CN1CCN(C(=O)c2ccc3c(NCCc4c[nH]c5ccccc45)c4ccccc4nc3c2)CC1 | 5.22 | 5.10 | 4.92 | 29% | 51% | 20% | 50% | 26% | 24% | 81% | 12% | 7% | 20% | 34% | 44% | –
